Screening results (PubChem)
PGC1a acetyl inh = lowers PGC1a acetylation signal in U2OS cells; AlphaScreen anti-acetyl-lysine; with virally co-expressed GCN5 acetyltransferase; inhibition, % at 15.6 µM; 350,000 compounds, 0.17% hits; AID 651687;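 active = every replicate shows inhibition of at least 40%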;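 also: 0% = neutral control wells and 100% = positive control wells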
FN deposit inh = fibronectin deposition inhibition; AH1F fibroblasts, Alexa488-fibronectin deposition fluorescence, overnight; inhibition, % at 12.6 µM; 350,000 compounds, 0.086% hits;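 active = mean inhibition across replicates of 30% or more, regardless of how many single replicates reach that level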;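 also: positive control wells lacked labelled fibronectin entirely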
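Material: AH1F fibroblasts assembling fluorescent fibronectin matrix; amount: 10000 AH1F cells/well; medium: DMEM, 2% serum; reagent: Alexa488-fibronectin, 24 nM final in well; dosing: single compound dose, delivered by pin transfer; incubation: 1 h adhesion, overnight exposure; detection: fluorescence after three HBSS washes, excitation 485 nm, emission 525 nm; measure: fibronectin deposition inhibition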
HIV Env fusion = inhibitors of HIV Env-mediated cell fusion; HeLa-JRFL Env/CEM21 cell fusion, luciferase; 360,000 compounds, 1.1% hits; inhibition, % at 12.3 µM;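 active = mean replicate inhibition score of at least 50 and every replicate individually at or above 50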;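 also: 0% = plate neutral controls and 100% = maraviroc near 300 nM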
PglD inh = PglD (C. jejuni) enzyme inhibition; purified PglD enzyme, DTNB colorimetric CoA detection; inhibition, % at 12.5 µM; 360,000 compounds, 0.098% hits; AID 602405; in the data active = inhibition above about 16%, passing the limit was not always enough
Ecoli rRNA inh = selective bacterial rRNA inhibition in E. coli. 350,000 compounds, 1.6% hits. AID 720706. GFP signal change (wild-type ribosome), % (concentration not given with the values). E. coli WT GFP vs humanized-ribosome RFP mutants, fluorescence, 24 h; active compounds read low; DMSO median 0, no signal -100;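 active = significant combined selectivity score with lowered wild-type GFP, culture density cut under 30%, mutant RFP and density less affected; inactive = any of these conditions unmet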
DENV2 CPE rescue = inhibitors of DENV2 cytopathic effect. DENV2-infected cells, cytopathic effect rescue, plate reader. CPE inhibition, % at 9.99 µM. 350,000 compounds, 1.7% hits. AID 651640; in the data active = CPE inhibition above about 20%, passing the limit was not always enough; tested in BHK-21 cells;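 also: 0% = median of neutral control wells and 100% = median of positive control wells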
Active calls of the source: *; [ ] = remark or other dose. In the library only some 3.5% were active in any assay of this set; here they are far more common.

COCC#Cc1cnc2c(c1)C(=O)N([C@@H](C)CO)C[C@H](C)[C@H](CN(C)C(=O)CCN1CCCCC1)O2 was read as PGC1a acetyl inh 1, HIV Env fusion -17[16.7 µM], PglD inh 0, Ecoli rRNA inh 3 and DENV2 CPE rescue -10.
`Cc1cc(C)cc(OCc2ccc(C(=O)NN)o2)c1` gave FN deposit inh 4, HIV Env fusion -4, Ecoli rRNA inh -23* and DENV2 CPE rescue 7.
For FC(F)(F)c1cccc(NC(=S)Nc2ccc(Cl)c(Cl)c2)c1 the results were PGC1a acetyl inh 9, FN deposit inh 5, HIV Env fusion 13, PglD inh 0, Ecoli rRNA inh -49* and DENV2 CPE rescue 1.
For CCCN1C(=O)/C(=C/c2ccc3c(c2)OCO3)NC1=S the results were FN deposit inh 0, HIV Env fusion -2 and Ecoli rRNA inh -24*.
For O=C(O)c1[nH]c2ccc(Br)cc2c1CCN1C(=O)c2cccc([N+](=O)[O-])c2C1=O the results were PGC1a acetyl inh 0, FN deposit inh -10, HIV Env fusion -8, Ecoli rRNA inh -28* and DENV2 CPE rescue -1.
Screening O=C(C[C@@H]1CC[C@H]2[C@@H](COC[C@H](O)CN2C(=O)Nc2ccc(Cl)cc2)O1)NC1Cc2ccccc2C1 returned PGC1a acetyl inh -7, FN deposit inh -15, PglD inh -13, Ecoli rRNA inh -47 and DENV2 CPE rescue inconclusive.
`COc1cc(OC)nc(Oc2ccccc2C(=O)Oc2ccc(Cl)cc2)n1` gave PGC1a acetyl inh -17, PglD inh 3, Ecoli rRNA inh -14 and DENV2 CPE rescue 1.
For COc1ccc([C@@H]2[C@@H]3C(=O)N(C(C)(C)C)C(=O)[C@@H]3[C@]3(Cc4ccccc4)C(=O)N(c4ccc(OC)cc4)C(=O)N23)cc1 the results were PGC1a acetyl inh -7, FN deposit inh 9, HIV Env fusion -11, PglD inh -7, Ecoli rRNA inh 4 and DENV2 CPE rescue inconclusive.
Screening CC(C)NC(=O)N(C)C[C@@H]1Oc2cc(C#Cc3ccccn3)ccc2S(=O)(=O)N([C@H](C)CO)C[C@H]1C returned PGC1a acetyl inh -11, HIV Env fusion -23[16.7 µM], PglD inh 4, Ecoli rRNA inh 0 and DENV2 CPE rescue 22*.
For CCN(c1ccccc1)S(=O)(=O)c1ccc(OC)c(OC)c1 the results were PGC1a acetyl inh 6, Ecoli rRNA inh -18* and DENV2 CPE rescue 2.
O=C(NNC(=O)C12CC3CC(CC(C3)C1)C2)c1cccc([N+](=O)[O-])c1 was read as PGC1a acetyl inh 9, FN deposit inh -10, HIV Env fusion 27, PglD inh -6, Ecoli rRNA inh -8 and DENV2 CPE rescue 20*.
COc1ccc(S(=O)(=O)/N=C2/C=CC(=O)C(C)=C2C)cc1 was read as PGC1a acetyl inh 2 and PglD inh 2.
For COCCNC(=O)c1cc2c(c(-c3cccc(-c4cccc(F)c4)c3)n1)[C@H](CCO)N(S(=O)C(C)(C)C)C2 (stereo not given in full) the results were PGC1a acetyl inh -6, FN deposit inh 10, HIV Env fusion 6[16.7 µM], PglD inh 0, Ecoli rRNA inh -7 and DENV2 CPE rescue inconclusive.
Screening CCC(=O)N1C[C@@H](O)COC[C@H]2O[C@H](CC(=O)NC)CC[C@@H]21 returned PGC1a acetyl inh -1, FN deposit inh 2, HIV Env fusion -24[16.7 µM], PglD inh -2, Ecoli rRNA inh 3 and DENV2 CPE rescue -1.
For Cc1noc(C)c1S(=O)(=O)Nc1ccc2c(c1)C(=O)N([C@H](C)CO)C[C@@H](C)[C@@H](CN(C)C(=O)CCC(F)(F)F)OCCCC[C@@H](C)O2 the results were PGC1a acetyl inh 2, HIV Env fusion 8[16.7 µM], PglD inh 2, Ecoli rRNA inh 0 and DENV2 CPE rescue -4.
Cc1nnc(SCC(=O)Nc2nsc(-c3ccccc3)n2)s1 was read as PGC1a acetyl inh 1, FN deposit inh 9, HIV Env fusion 57* and PglD inh 0.
For C[C@H]1CN([C@@H](C)CO)C(=O)c2cccc(NC(=O)CCCCCC(=O)Nc3ccccc3N)c2O[C@@H]1CN(C)C(=O)Nc1ccc(C(F)(F)F)cc1 the results were PGC1a acetyl inh 7, Ecoli rRNA inh -2 and DENV2 CPE rescue 2.
CCN(C[C@H]1N[C@@](CC)(C(=O)OC)[C@H]2C(=O)N(Cc3ccccc3)C(=O)[C@@H]12)C(=O)Nc1ccc(OC)cc1 was read as PGC1a acetyl inh 9, FN deposit inh 6, HIV Env fusion 87*, PglD inh 0, Ecoli rRNA inh 13 and DENV2 CPE rescue 14.
`O=C(C[C@@H]1C=C[C@H](NC(=O)C2CCOCC2)[C@@H](CO)O1)Nc1ccccc1` gave PGC1a acetyl inh 0, Ecoli rRNA inh 3 and DENV2 CPE rescue -2.
Screening COc1ccc(N(C(=O)CCl)C(C(=O)NCCc2ccccc2)c2cccs2)cc1 (stereo not given) returned PGC1a acetyl inh 61*, FN deposit inh 25, PglD inh 5, Ecoli rRNA inh -12 and DENV2 CPE rescue 2.
For COc1cccc(-c2ncc3ccccc3c2COC(=O)c2cccs2)c1 the results were PGC1a acetyl inh 16, FN deposit inh -8, HIV Env fusion 18, PglD inh -1, Ecoli rRNA inh -11 and DENV2 CPE rescue inconclusive.
`CC(C)(C)C1CCC(OCC(O)CN2CCN(Cc3ccccc3)CC2)CC1` (stereo not given) gave PGC1a acetyl inh 3, FN deposit inh 9, HIV Env fusion 28, Ecoli rRNA inh -26 and DENV2 CPE rescue 1.
Screening CCc1nnc(NC(=O)CSc2nnc(-c3ccc(NS(=O)(=O)c4ccccc4)cc3)o2)s1 returned PGC1a acetyl inh -7, FN deposit inh -3, PglD inh 1, Ecoli rRNA inh -16 and DENV2 CPE rescue 26*.
For O=C(Nc1ccccc1)N1CCCCN2[C@H](CO)[C@H](c3ccc(-c4ccncc4)cc3)[C@H]2C1 the results were PGC1a acetyl inh 5, PglD inh -2, Ecoli rRNA inh -4 and DENV2 CPE rescue 38*.
For C[C@@H]1CCCCO[C@@H](CN(C)S(=O)(=O)c2ccc(Cl)cc2)[C@@H](C)CN([C@@H](C)CO)C(=O)c2cc(NC(=O)CCCN(C)C)ccc2O1 the results were PGC1a acetyl inh 4, HIV Env fusion -1[16.7 µM], PglD inh -1, Ecoli rRNA inh -1 and DENV2 CPE rescue -16.
COc1ccc(-c2cnn3c(N)c(S(=O)(=O)c4ccccc4)cnc23)cc1 was read as PGC1a acetyl inh -9, FN deposit inh 8, HIV Env fusion 15 and PglD inh 7.
